Test results published in ChEMBL document CHEMBL1134509, “Transformation of a kappa-opioid receptor antagonist to a kappa-agonist by transfer of a guanidinium group from the 5'- to 6'-position of naltrindole” (J Med Chem, 2001).

Columns and labels:
[1] = molecular target: Mu-type opioid receptor (Cavia porcellus) (UniProt P97266); details: Ileum, 20 nM
[2] = molecular target: Delta-type opioid receptor (Mus musculus) (UniProt P32300); test: Opioid antagonist potency, determined in mouse vas deferens (MVD) preparation, using DADLE (delta-opioid) as agonist, expressed as IC50 ratio; format: functional
In short: (§1)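 Electrically stimulated mouse vas deferens. Antagonist, normally 100 nM, preincubated 15 min before concentration-response curves to δ agonist DADLE, obtained with and without antagonist in the same preparation. IC50 ratio from the curves; Ke = [antagonist]/(IC50 ratio − 1), not computed when ratio <1. Mean ± SEM.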

[3] = molecular target: Kappa-type opioid receptor (Cavia porcellus) (UniProt P41144); details: Ileum, 20 nM
[4] = molecular target: Kappa-type opioid receptor (Cavia porcellus) (UniProt P41144); test: Opioid antagonist potency towards opioid receptor kappa 1 determined in guinea pig ileum preparation; format: functional, tissue-based
In short: (§2)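 Electrically stimulated guinea pig ileal longitudinal muscle. Antagonist at 100 nM unless noted (some at 20 nM) was preincubated 15 min, then concentration-response curves to κ agonist ethylketazocine or µ agonist morphine were run with and without antagonist in the same tissue. IC50 ratio taken from the curves; Ke = [antagonist]/(IC50 ratio − 1). Mean ± SEM, n in parentheses.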

[5] = molecular target: Kappa-type opioid receptor (Cavia porcellus) (UniProt P41144); test: Opioid antagonist potency, determined in the guinea pig ileum (GPI) preparation, by employing EK (kappa-opioid) as agonist, expressed as IC50 ratio; format: functional, tissue-based
In short: as §2

[6] = molecular target: Mu-type opioid receptor (Cavia porcellus) (UniProt P97266); test: Opioid antagonist potency, determined in guinea pig ileum (GPI) preparation, using morphine (mu-opioid) as agonist, expressed as IC50 ratio; format: functional, tissue-based
In short: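 Morphine concentration-response curves in electrically stimulated guinea pig ileal longitudinal muscle, run with and without antagonist (100 nM unless noted, 15 min preincubation) in the same preparation. Result expressed as the IC50 ratio of agonist with versus without antagonist.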

[7] = molecular target: Delta-type opioid receptor (Mus musculus) (UniProt P32300); test: Opioid antagonist potency, determined in mouse vas deferens (MVD) preparation, using DADLE (delta-opioid) as agonist (Ke=antagonist/IC50 ratio -1); format: functional
In short: as §1

[8] = molecular target: Kappa-type opioid receptor (Rattus norvegicus, UniProt P34975, E297A); test: Effect on binding to kappa(Glu297Ala) opioid receptor, using [3H]diprenorphine in transiently expressed […] HEK293 cells; format: cell-based
In short: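 Rat κ receptor carrying the Glu297Ala mutation, subcloned in pcDNA3, was transiently expressed in HEK-293 cells by calcium phosphate transfection. Ki was derived by Cheng-Prusoff.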

[9] = molecular target: Mu-type opioid receptor (Cavia porcellus) (UniProt P97266); test: Opioid antagonist potency, determined in guinea pig ileum (GPI) preparation, using morphine (mu-opioid) as agonist (Ke=antagonist/IC50 ratio -1); format: functional, tissue-based
In short: as §2

[10] = molecular target: T1, Kappa-type opioid receptor (Rattus norvegicus, UniProt P34975); test: Effect on binding to wild-type opioid receptor kappa 1 using [3H]diprenorphine in transiently expressed […] HEK293 cells; format: cell-based
In short: (§3)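 Run in 25 mM HEPES pH 7.4 for 90 min at room temperature, filtered and scintillation counted. Nonspecific binding defined with 10 µM naltrexone. Ki from IC50 by Cheng-Prusoff, mean ± SE of three experiments in duplicate.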

[11] = molecular target: T1, Kappa-type opioid receptor; test: Binding affinity towards rat opioid receptor kappa 1 was determined using [3H]diprenorphine radioligand
In short: as §3

[12] = molecular target: Delta-type opioid receptor (Mus musculus, UniProt P32300); test: Binding affinity towards mouse delta-opioid receptor was determined using [3H]diprenorphine as radioligand
In short: as §3

Mu-type opioid receptor = Mu-type opioid receptor (Rattus norvegicus, UniProt P33535); test: Binding affinity towards rat mu-opioid receptor was determined using [3H]diprenorphine as radioligand
In short: as §3

Chain of Delta-type opioid receptor (Mus musculus) (P32300 whole entry): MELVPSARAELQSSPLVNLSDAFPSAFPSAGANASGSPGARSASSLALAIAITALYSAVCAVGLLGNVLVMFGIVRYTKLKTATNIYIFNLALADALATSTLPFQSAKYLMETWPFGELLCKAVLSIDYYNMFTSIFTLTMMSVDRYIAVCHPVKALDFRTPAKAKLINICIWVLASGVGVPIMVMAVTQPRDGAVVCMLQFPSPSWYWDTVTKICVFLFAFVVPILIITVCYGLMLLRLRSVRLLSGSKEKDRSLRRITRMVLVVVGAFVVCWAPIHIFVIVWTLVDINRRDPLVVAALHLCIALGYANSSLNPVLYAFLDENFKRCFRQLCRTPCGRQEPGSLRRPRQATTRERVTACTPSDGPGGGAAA
Chain of Kappa-type opioid receptor (Cavia porcellus) (P41144 whole entry): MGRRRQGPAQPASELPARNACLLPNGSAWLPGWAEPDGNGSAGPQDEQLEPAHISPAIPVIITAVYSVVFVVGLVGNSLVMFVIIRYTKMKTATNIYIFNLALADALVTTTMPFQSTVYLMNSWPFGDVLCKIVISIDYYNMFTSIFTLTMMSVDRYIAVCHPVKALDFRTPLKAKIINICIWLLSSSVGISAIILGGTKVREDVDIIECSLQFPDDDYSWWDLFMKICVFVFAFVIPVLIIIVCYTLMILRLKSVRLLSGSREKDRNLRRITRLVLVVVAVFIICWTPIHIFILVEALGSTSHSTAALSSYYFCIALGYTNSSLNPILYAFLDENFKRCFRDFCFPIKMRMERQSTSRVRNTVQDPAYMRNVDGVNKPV
Chain of Mu-type opioid receptor (Cavia porcellus) (P97266 whole entry): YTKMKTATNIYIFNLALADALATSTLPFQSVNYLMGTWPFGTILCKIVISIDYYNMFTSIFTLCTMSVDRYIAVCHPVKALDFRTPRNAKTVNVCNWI
T1 sequence (P34975 whole entry): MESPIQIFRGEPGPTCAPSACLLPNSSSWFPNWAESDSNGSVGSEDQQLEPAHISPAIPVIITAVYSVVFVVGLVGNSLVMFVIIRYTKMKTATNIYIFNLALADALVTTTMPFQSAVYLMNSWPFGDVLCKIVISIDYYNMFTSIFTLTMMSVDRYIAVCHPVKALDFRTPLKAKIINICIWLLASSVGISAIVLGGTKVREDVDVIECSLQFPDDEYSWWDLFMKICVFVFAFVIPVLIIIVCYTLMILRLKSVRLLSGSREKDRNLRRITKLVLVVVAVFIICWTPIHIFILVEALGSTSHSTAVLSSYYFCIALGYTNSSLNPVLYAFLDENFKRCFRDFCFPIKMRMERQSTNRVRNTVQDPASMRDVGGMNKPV
Chain of Kappa-type opioid receptor (Rattus norvegicus, UniProt P34975, E297A) (P34975 whole entry E297A): as the sequence (P34975 whole entry) above, with E297A counted along it
Chain of Mu-type opioid receptor (P33535 whole entry): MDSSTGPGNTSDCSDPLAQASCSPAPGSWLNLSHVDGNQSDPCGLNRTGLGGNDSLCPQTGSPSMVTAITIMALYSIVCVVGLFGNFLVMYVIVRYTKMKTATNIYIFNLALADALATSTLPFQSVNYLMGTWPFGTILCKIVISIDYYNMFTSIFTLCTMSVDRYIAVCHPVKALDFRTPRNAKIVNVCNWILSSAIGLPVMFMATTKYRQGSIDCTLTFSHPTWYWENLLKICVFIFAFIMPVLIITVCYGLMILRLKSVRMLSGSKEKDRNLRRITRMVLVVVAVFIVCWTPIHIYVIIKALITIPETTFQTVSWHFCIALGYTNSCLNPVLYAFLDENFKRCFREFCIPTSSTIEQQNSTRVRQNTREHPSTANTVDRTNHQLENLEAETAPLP
Chain of Delta-type opioid receptor (P32300 whole entry): as the sequence (P32300 whole entry) above

| SMILES | IC50 ratio [1] | IC50 ratio [2] | IC50 ratio [3] | Ke [4] | IC50 ratio [5] | IC50 ratio [6] | Ke [7] | Ki [8] | Ke [9] | Ki [10] | Ki [11] | Ki [12] | Ki (Mu-type opioid receptor) |
| --- | --- | --- | --- | --- | --- | --- | --- | --- | --- | --- | --- | --- | --- |
| Oc1ccc2c3c1O[C@H]1c4[nH]c5c(c4C[C@@]4(O)[C@@H](C2)N(CC2CC2)CC[C@]314)C[C@@]1(O)[C@H]2Cc3ccc(O)c4c3[C@@]1(CCN2CC1CC1)[C@H]5O4 | 2.6 | 10.4 | 49.8 |  |  |  |  |  |  |  |  |  |  |
| N=C(N)Nc1cccc2c3c([nH]c12)[C@@H]1Oc2c(O)ccc4c2[C@@]12CCN(CC1CC1)[C@H](C4)[C@]2(O)C3 |  | 105 |  | 100 nM | 2 | 1.4 | 0.96 nM | 47.3 nM | 238 nM | 32.7 nM |  |  |  |
| N=C(N)Nc1ccc2c3c([nH]c2c1)[C@@H]1Oc2c(O)ccc4c2[C@@]12CCN(CC1CC1)[C@H](C4)[C@]2(O)C3 |  | 0.2 |  |  |  |  |  | 12.3 nM |  | 1.13 nM |  |  |  |
| N=C(N)Nc1cccc2[nH]c3c(c12)C[C@@]1(O)[C@H]2Cc4ccc(O)c5c4[C@@]1(CCN2CC1CC1)[C@H]3O5 |  | 1.4 |  | 80 nM | 2.3 | 0.34 | 263 nM |  |  |  | > 1000 nM | > 1000 nM | > 1000 nM |
| N=C(N)Nc1ccc2[nH]c3c(c2c1)C[C@@]1(O)[C@H]2Cc4ccc(O)c5c4[C@@]1(CCN2CC1CC1)[C@H]3O5 [GUANIDINONALTRINDOLE] |  |  | 139 | 0.16 nM |  |  |  |  |  | 0.21 nM |  |  |  |
